rCAG RNA binder: molecules binding r(CAG) RNA repeats; actives 1.3% (n = 370,000); inhibition, % at 3 µM; r(CAG) RNA repeat, TO-PRO-1 dye displacement fluorescence;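 active means inhibition above the plate cutoff, the mean of all test compounds on that plate plus 3 SD, cut at about 35% in these data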;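 further: higher means more dye released from RNA so lower well fluorescence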
mABHD4 FP: ABHD4 (mouse) inhibition, primary FP screen | Q8VD66 | inhibition, % at 8.92 µM | purified mABHD4, FP-Rh probe fluorescence polarization | actives 0.54% (n = 370,000);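 active means inhibition exceeding the mean over every tested compound plus 3 SD, cut at about 30% in these data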
Target sequence (Q8VD66 whole entry, looked up): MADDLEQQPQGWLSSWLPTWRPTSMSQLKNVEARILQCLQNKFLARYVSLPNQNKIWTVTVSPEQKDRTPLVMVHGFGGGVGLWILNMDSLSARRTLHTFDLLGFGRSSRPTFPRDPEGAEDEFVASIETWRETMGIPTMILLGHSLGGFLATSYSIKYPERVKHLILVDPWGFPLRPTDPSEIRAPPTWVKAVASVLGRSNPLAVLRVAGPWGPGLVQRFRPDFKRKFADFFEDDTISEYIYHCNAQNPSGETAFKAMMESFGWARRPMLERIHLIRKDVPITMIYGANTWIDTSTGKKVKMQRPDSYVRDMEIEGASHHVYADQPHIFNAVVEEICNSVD
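Assay system: mouse ABHD4 enzyme, wild type / Also added: fluorescent activity-based probe FP-Rh / Doses: single nominal dose of 8.92 µM, 0.89% DMSO final / Timing: 45 min compound pre-incubation plus 60 min probe step, 25 °C / Signal: FP readout, ex 525 nm / em 598 nm / Control set: S159A mutant/DMSO as 100%, compound-well median as 0%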
TCR CD3 inh: human TCR-CD3 binding inhibition; inhibition, % at 9.4 µM; actives 0.37% (n = 360,000); AID 651800; TAMRA-labeled TCR probe fluorescence, biochemical; in the data active means inhibition above about 19%;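 further: recombinant mutant TCR 2C K166C tagged with TAMRA read by polarization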
HTRA1 inh: inhibitors of human serine peptidase HTRA1. recombinant HTRA1, FP-rhodamine activity-based probe, fluorescence polarization. inhibition, % at 5.96 µM. actives 0.5% (n = 340,000). AID 504803; in the data active means inhibition above about 36%
SIAE primary: blocks human sialic acid acetylesterase; AID 1053197; actives 0.69% (n = 370,000); inhibition, % at 9.66 µM; SIAE FP-Rh probe binding, fluorescence polarization; Q9HAT2;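 active means inhibition above a cutoff: mean of compounds within the control limits plus 3 SD of those, cut at about 17% in these data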
rCAG bind conf: r(CAG) RNA repeat binding, confirmation; actives 70% (n = 4,300); inhibition, % at 3 µM; TO-PRO-1 dye displacement fluorescence; shares compounds with rCAG RNA binder;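 active means inhibition above a per-plate cutoff, the mean inhibition of sample wells plus 3 SD, cut at about 35% in these data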;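 further: loss of TO-PRO-1 fluorescence as compound displaces dye from 1x1 AA loop RNA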
dCAG dye counter: disrupts DNA CAG TO-PRO-1 complex, flagging rCAG hits; shares compounds with rCAG RNA binder; d(CAG) DNA oligo TO-PRO-1 dye displacement, fluorescence; inhibition, % at 3 µM; actives 94% (n = 4,300);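 active means inhibition above its plate's cutoff, the mean test-well inhibition plus 3 SD, cut at about 4.8% in these data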;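 further: hits displace the dye from DNA and so lower well fluorescence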
DNA CAG DR: counter-screen for rCAG binders: inhibitors of DNA CAG TO-PRO-1 complex | shares compounds with rCAG RNA binder | DNA CAG/GTC duplex TO-PRO-1 dye displacement fluorescence | IC50, µM | actives 20% (n = 250) | AID 686960; in the data active means IC50 below about 10 µM
mABHD4 conf: confirmation of mouse ABHD4 inhibitors; purified mABHD4, FP-Rh probe fluorescence polarization; actives 55% (n = 1,800); inhibition, % at 8.92 µM; AID 720658; shares compounds with mABHD4 FP;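 active means mean inhibition across replicates above the hit cutoff set in the primary screen, cut at about 30% in these data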
Hits are given with their value; 0 = inactive; - = no result shown. A selection: hits, their analogues and other compounds. The true share with any hit is near 2.5%.

SMILES | rCAG RNA binder | mABHD4 FP | TCR CD3 inh | HTRA1 inh | SIAE primary | rCAG bind conf | dCAG dye counter | mABHD4 conf | others
COn1c2c(c3c4no[n+]([O-])c4ccc31)CCCC2 | 0 | 0 | 0 | 0 | 0 | - | - | -
Cc1nnc(SC(C)C(=O)NC2CCCCC2C)n1N (centres undefined) | 0 | 0 | 0 | 0 | 0 | - | - | -
O=C1/C(=C2\C(=O)N(Cc3ccc(F)cc3)c3ccccc32)SC(=S)N1CCS(=O)(=O)O | 75 | 76 | 0 | 0 | 0 | 83 | 47 | 100
CNC(=O)C[C@@H]1CC[C@@H]2[C@H](COc3ccc(NC(=O)c4cccc(F)c4)cc3C(=O)N2C)O1 | 0 | 0 | - | - | 0 | - | - | -
O=C(O)c1cccc(NN=C2c3ccccc3-c3ccccc32)c1 | 87 | 56 | 0 | 0 | 0 | 81 | 47 | 49
O=C(O)C(O)(c1ccccc1)C(O)c1ccccc1 (centres undefined) | 0 | 0 | 0 | 0 | 0 | - | - | -
CCc1ccc(CNC(=O)CCS(=O)(=O)Cc2ccc(C)cc2)cc1 | 0 | 0 | 0 | 0 | 0 | - | - | -
O=C1CCCc2ccccc2N1Cc1cccc(Cl)c1 | 0 | 0 | 0 | 0 | 0 | - | - | -
Cc1c(NC(=O)c2cccnc2C(=O)O)cccc1C(=O)O | 0 | 0 | 0 | 0 | 0 | - | - | -
COc1ccc(NC(=O)Cn2nnc(-c3ccccc3)c2COc2ccc(C(C)=O)cc2)cn1 | 0 | 0 | 0 | - | 0 | - | - | -
COc1ccc(OC)c(S(=O)(=O)N2CCN(CC(O)CN3CCOCC3)CC2)c1 (centres undefined) | 0 | 0 | 0 | 0 | 0 | - | - | -
CCc1nnc(NC(=O)CCC(=O)NC2CCCCC2)s1 | 0 | 0 | 0 | 0 | 0 | - | - | -
CCN(CC)S(=O)(=O)c1ccc(N/N=C/c2ccccc2OCC(=O)O)c([N+](=O)[O-])c1 | 75 | 35 | 0 | 0 | 0 | 75 | 36 | 44
CC1(C)CC(=O)C=C(Nc2ccc(F)c(Cl)c2)C1 | 0 | 0 | 0 | 0 | 0 | - | - | -
CCOC(=O)CN1C(=O)CSc2ccc(S(=O)(=O)N3CCOCC3)cc21 | 0 | 0 | 0 | 0 | 0 | - | - | -
CC(C)C1Nc2ccc(C(=O)O)cc2C2C=CCC21 (centres undefined) | 56 | 45 | 0 | 0 | 0 | 0 | 7.3 | 38
COc1ccc(/C=N/Nc2snc(SC)c2C#N)cc1OC | 50 | 35 | 0 | 0 | 0 | 36 | 11 | 34
COc1ccc(Br)cc1/C=C(\C(=O)O)c1ccc(S(=O)(=O)N2CCCC2)s1 | 52 | 30 | 0 | 0 | 0 | 47 | 14 | 0
CC(=O)Nc1ccc(Nc2nc3ccccc3nc2NS(=O)(=O)c2ccc(Cl)c([N+](=O)[O-])c2)cc1 | 91 | 49 | 0 | 0 | 0 | 93 | 76 | 68
O=C(Nc1cc([N+](=O)[O-])ccc1O)c1ccc2c(c1)C(=O)N(Cc1ccco1)C2=O | 83 | 38 | 0 | 0 | 0 | 64 | 25 | 51
Cc1ccc(S(=O)(=O)N2[C@@H](c3ccccc3F)C(C(=O)O)=CC[C@H]2c2ccc(C(C)C)cc2)cc1 | 77 | 33 | 0 | 0 | 0 | 81 | 47 | 0
CCOC(=O)C1(CCCc2ccccc2)CCN(C(=O)C2CCCN(C(N)=O)C2)CC1 (centres undefined) | 0 | 0 | 0 | 0 | 0 | - | - | -
O=S(=O)(O)c1cccc2cccc(Nc3ccccc3)c12 | 47 | 61 | 0 | 0 | 0 | 64 | 25 | 0
CN(C)c1ccc2cc(S(=O)(=O)O)cc(O)c2c1 | 59 | 78 | 0 | 0 | 0 | 0 | 10 | 54
O=C(CSc1n[nH]c(=O)[nH]c1=O)Nc1ccc2c(c1)C(=O)c1ccccc1C2=O | 40 | 38 | 0 | 0 | 0 | 43 | 17 | 56
SMILES | rCAG RNA binder | mABHD4 FP | TCR CD3 inh | HTRA1 inh | SIAE primary | rCAG bind conf | dCAG dye counter | mABHD4 conf | others
Cc1ccc(C2(C)NC(=O)N(CC(=O)Nc3ccc4[nH]c(=O)[nH]c4c3)C2=O)cc1 (centres undefined) | 0 | 0 | 0 | 0 | 0 | - | - | -
O=C(NCCc1ccccc1)c1ccc(S(=O)(=O)N2CCCCC2)cc1 | 0 | 0 | 0 | 0 | 0 | - | - | -
COc1ccccc1NS(=O)(=O)c1ccc(N/N=C/c2ccccc2OCC(=O)O)c([N+](=O)[O-])c1 | 92 | 60 | 0 | 0 | 0 | 90 | 67 | 61
O=C(O)c1cc(NN=C2c3ccccc3-c3ccccc32)ccc1Cl | 93 | 39 | 0 | 0 | 0 | 81 | 50 | 45
COc1cccc(/C=N/Nc2snc(SC)c2C#N)c1O | 75 | 33 | 0 | 0 | 0 | 48 | 19 | 0
Cc1ccc(S(=O)(=O)Nc2ccc3c(c2)OCCO3)cc1C | 0 | 0 | 0 | 0 | 0 | - | - | -
COc1ccccc1OCCNC(=O)c1ccc(Br)cc1 | 0 | 0 | 0 | 0 | 0 | - | - | -
O=C(O)c1ccc(N/N=C/c2cn(Cc3ccc(F)cc3)c3ccccc23)cc1 | 81 | 50 | 0 | 0 | 0 | 75 | 35 | 55
O=C1OC(c2ccccc2)(c2cc(Br)c(O)c(Br)c2)c2ccccc21 (centres undefined) | 50 | 35 | 0 | 0 | 0 | 57 | 16 | 32
O=S(=O)(Nc1cccc2c1ccc1cccn12)c1cccs1 | 38 | 34 | 0 | 0 | 0 | 0 | 13 | 0
CCCCN(CCCC)CCNC(=O)CNC(=O)c1cccs1 | 0 | 0 | 0 | 0 | 0 | - | - | -
CC(OC(=O)C1=Cc2ccccc2OC1)C(=O)NC1CCCC1 (centres undefined) | 0 | 0 | 0 | 0 | 0 | - | - | -
Cc1c(C(=O)O)cccc1-c1ccc(/C=N/Nc2ccc(Br)cc2)o1 | 50 | 35 | 0 | 0 | 0 | 64 | 21 | 42
COCCNc1nc2ccccc2nc1NS(=O)(=O)c1ccc(C)cc1C | 0 | 0 | 0 | 0 | 0 | - | - | -
Cc1ccc(S(=O)(=O)/N=C2/NC(=O)/C(=C\c3ccco3)S2)cc1 | 69 | 32 | 0 | 0 | 0 | 43 | 11 | 0
CCOC(=O)Cc1cc(=O)n2[nH]cc(-c3cccc(Br)c3)c2n1 | 67 | 32 | 0 | 0 | 0 | 53 | 17 | 0
Cc1cc(C)cc(C(=O)Nc2nc3ccccc3[nH]2)c1 | 0 | 0 | 0 | 0 | 0 | - | - | -
O=C(Nc1sc(-c2ccccc2)cc1C(=O)O)c1ccccc1 | 85 | 36 | 0 | 0 | 0 | 73 | 34 | 37 | DNA CAG DR=0
O=C(O)c1ccc(N/N=C/c2ccc(-c3cccc(Cl)c3)o2)cc1 | 63 | 50 | 0 | 0 | 0 | 50 | 16 | 65
COc1ccc(-c2csc(NS(=O)(=O)c3ccc([N+](=O)[O-])cc3)n2)cc1 | 70 | 37 | 0 | 0 | 0 | 57 | 23 | 34

Compound activity from PubChem.
